Experimental data published in ChEMBL document CHEMBL1122246, “Analgesic narcotic antagonists. 15. Potent narcotic agonist 7 beta-(arylalkyl)-4,5 alpha-epoxymorphinans” (1983).

What follows are compounds tested on Mus musculus (assay: Narcotic agonist activity using acetic acid induced writhing in the mouse upon subcutaneous administration). Details: not given.
Format: functional
Method in brief: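 Mouse acetic acid writhing test with subcutaneous dosing. Salt forms were given in distilled water; free bases were dissolved by adding 1 N HCl and then diluted.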

With COc1ccc2c3c1O[C@H]1[C@H]4OC[C@@]4(C(O)c4ccccc4)CC4[C@@H](C2)N(C)CC[C@@]341 (stereo partly specified) the ED50 was 11.9 µM/kg.

Same assay, conditions: Mus musculus, sc; read-out: ED50

Going from C=C[C@]1(CO)CC2C3Cc4ccc(OC)c5c4C2(CCN3C)C(O5)[C@@H]1O (stereo partly specified) to CC[C@]1(CO)CC2C3Cc4ccc(OC)c5c4C2(CCN3C)C(O5)[C@@H]1O (stereo partly specified), the ED50 falls from greater than 28 µmol/kg to 2.7 µmol/kg.

Going from COc1ccc2c3c1OC1C(=O)[C@](C)(CCCCc4ccccc4)CC4C(C2)N(CC2CC2)CCC314 (stereo partly specified) to COc1ccc2c3c1OC1C(=O)[C@](C)(CCCCc4ccccc4)CC4C(C2)N(CC2CCC2)CCC314 (stereo partly specified), the ED50 rises from 2 µmol/kg to 5.6 µmol/kg.

First: COc1ccc2c3c1OC1[C@@H](O)[C@](C)(CCCCc4ccccc4)CC4C(C2)N(CC2CCC2)CCC341 (stereo partly specified)
Second: COc1ccc2c3c1OC1[C@@H](O)[C@](C)(CCCCc4ccccc4)CC4C(C2)N(CC2CC2)CCC341 (stereo partly specified)
The ED50 of the first is higher: 11.3 µmol/kg for the first, 0.5 µmol/kg for the second.

First: COc1ccc2c3c1OC1[C@H](O)[C@](CO)(CCCCCc4ccccc4)CC4C(C2)N(CC2CC2)CCC341 (stereo partly specified)
Second: COc1ccc2c3c1OC1[C@H](O)[C@](CO)(CCCCc4ccccc4)CC4C(C2)N(CC2CC2)CCC341 (stereo partly specified)
The ED50 of the first is higher: 0.4 µmol/kg for the first, 0.22 µmol/kg for the second.

Going from COc1ccc2c3c1OC1[C@H](O)[C@](CO)(CCCCc4ccccc4)CC4C(C2)N(CC2CCC2)CCC341 (stereo partly specified) to COc1ccc2c3c1OC1[C@H](O)[C@](CO)(CCCCCc4ccccc4)CC4C(C2)N(CC2CCC2)CCC341 (stereo partly specified), the ED50 falls from 0.52 µmol/kg to 0.3 µmol/kg.

Compared with COc1ccc2c3c1OC1[C@H](O)[C@](CO)(CCCCCc4ccccc4)CC4C(C2)N(C)CCC341 (stereo partly specified), COc1ccc2c3c1OC1[C@H](O)[C@](CO)(CCCCCCc4ccccc4)CC4C(C2)N(C)CCC341 (stereo partly specified) is higher in ED50: 2.3 µmol/kg for the first, 4.5 µmol/kg for the second.

Compared with COc1ccc2c3c1OC1[C@H](O)[C@](CO)(CCCc4ccccc4)CC4C(C2)N(C)CCC341 (stereo partly specified), COc1ccc2c3c1OC1[C@H](O)[C@](CO)(CCCCc4ccccc4)CC4C(C2)N(C)CCC341 (stereo partly specified) is lower in ED50: 0.39 µmol/kg for the first, 0.014 µmol/kg for the second.

Going from COc1ccc2c3c1OC1[C@H](O)[C@@](/C=C/Cc4ccccc4)(CO)CC4C(C2)N(C)CCC341 (stereo partly specified) to COc1ccc2c3c1OC1[C@H](O)[C@@](C=CCCCc4ccccc4)(CO)CC4C(C2)N(C)CCC341 (stereo partly specified), the ED50 rises from 1.1 µmol/kg to 4 µmol/kg.

Compared with CN1CCC23c4c5ccc(O)c4OC2[C@H](O)[C@](CO)(CCCCCc2ccccc2)CC3C1C5 (stereo partly specified), CN1CCC23c4c5ccc(O)c4OC2[C@H](O)[C@](CO)(CCCCCCc2ccccc2)CC3C1C5 (stereo partly specified) is higher in ED50: 12 µmol/kg for the first, greater than 19 µmol/kg for the second.

Going from COc1ccc2c3c1OC1[C@H](O)[C@](CO)(CCc4ccccc4)CC4C(C2)N(CC2CCC2)CCC341 (stereo partly specified) to COc1ccc2c3c1OC1[C@H](O)[C@](CO)(CCc4ccccc4)CC4C(C2)N(CC2CC2)CCC341 (stereo partly specified), the ED50 falls from 0.7 µmol/kg to 0.61 µmol/kg.

First: OC[C@@]1(CCCCCc2ccccc2)CC2C3Cc4ccc(O)c5c4C2(CCN3CC2CC2)C(O5)[C@@H]1O (stereo partly specified)
Second: OC[C@@]1(CCCCc2ccccc2)CC2C3Cc4ccc(O)c5c4C2(CCN3CC2CC2)C(O5)[C@@H]1O (stereo partly specified)
The ED50 of the first is higher: greater than 19 µmol/kg for the first, 11 µmol/kg for the second.

First: OC[C@@]1(CCCc2ccccc2)CC2C3Cc4ccc(O)c5c4C2(CCN3CC2CC2)C(O5)[C@@H]1O (stereo partly specified)
Second: OC[C@@]1(CCCc2ccccc2)CC2C3Cc4ccc(O)c5c4C2(CCN3CC2CCC2)C(O5)[C@@H]1O (stereo partly specified)
The ED50 of the first is lower: 0.47 µmol/kg for the first, 0.57 µmol/kg for the second.

OC[C@@]1(CCCCCc2ccccc2)CC2C3Cc4ccc(O)c5c4C2(CCN3CC2CCC2)C(O5)[C@@H]1O (stereo partly specified) and OC[C@@]1(CCCCc2ccccc2)CC2C3Cc4ccc(O)c5c4C2(CCN3CC2CCC2)C(O5)[C@@H]1O (stereo partly specified) cannot be ordered by ED50: greater than 18 µmol/kg for the first, 21.3 µmol/kg for the second.

Going from C[C@@]1(CCc2ccccc2)CC2C3Cc4ccc(O)c5c4C2(CCN3CC2CCC2)C(O5)C1=O (stereo partly specified) to C[C@@]1(CCCCc2ccccc2)CC2C3Cc4ccc(O)c5c4C2(CCN3CC2CCC2)C(O5)C1=O (stereo partly specified), the ED50 rises from 0.04 µmol/kg to 0.17 µmol/kg.

First: COc1ccc2c3c1OC1[C@@H](O)[C@](C)(CCc4ccccc4)CC4C(C2)N(CC2CCC2)CCC341 (stereo partly specified)
Second: COc1ccc2c3c1OC1[C@H](O)[C@](CO)(CCCc4ccccc4)CC4C(C2)N(CC2CCC2)CCC341 (stereo partly specified)
The ED50 of the first is higher: 1 µmol/kg for the first, 0.04 µmol/kg for the second.

Compared with COc1ccc2c3c1OC1[C@H](O)[C@@](/C=C/CCCCc4ccccc4)(CO)CC4C(C2)N(C)CCC341 (stereo partly specified), COc1ccc2c3c1OC1[C@H](O)[C@](CO)(CCc4ccccc4)CC4C(C2)N(C)CCC341 (stereo partly specified) is lower in ED50: 13.9 µmol/kg for the first, 0.028 µmol/kg for the second.

First: CCCC[C@]1(CO)CC2C3Cc4ccc(OC)c5c4C2(CCN3C)C(O5)[C@@H]1O (stereo partly specified)
Second: CCCC[C@]1(CO)CC2C3Cc4ccc(O)c5c4C2(CCN3C)C(O5)[C@@H]1O (stereo partly specified)
The ED50 of the first is higher: 13.7 µmol/kg for the first, 0.56 µmol/kg for the second.

First: COc1ccc2c3c1O[C@H]1[C@H](O)[C@](CO)(C(O)c4ccccc4)CC4[C@@H](C2)N(C)CC[C@@]341 (stereo partly specified)
Second: COc1ccc2c3c1O[C@H]1[C@H]4OC[C@@]4(C(O)c4ccccc4)CC4[C@@H](C2)N(C)CC[C@@]341 (stereo partly specified)
The ED50 of the first is lower: 2.3 µmol/kg for the first, 6.8 µmol/kg for the second.

Going from COc1ccc2c3c1OC1[C@H]4OC[C@@]4(CCCc4ccccc4)CC4C(C2)N(CC2CCC2)CCC341 (stereo partly specified) to COc1ccc2c3c1OC1[C@H]4OC[C@@]4(CCCCc4ccccc4)CC4C(C2)N(CC2CCC2)CCC341 (stereo partly specified), the ED50 falls from 4.4 µmol/kg to 2.8 µmol/kg.

Compared with COc1ccc2c3c1OC1[C@H]4OC[C@@]4(CCc4ccccc4)CC4C(C2)N(CC2CCC2)CCC341 (stereo partly specified), COc1ccc2c3c1OC1C4OC[C@@]4(CCc4ccccc4)CC4C(C2)N(CC2CC2)CCC341 (single isomer, unassigned) is lower in ED50: greater than 16 µmol/kg for the first, 0.57 µmol/kg for the second.

First: Oc1ccc2c3c1OC1[C@H]4OC[C@@]4(CCCCc4ccccc4)CC4C(C2)N(CC2CC2)CCC341 (stereo partly specified)
Second: Oc1ccc2c3c1OC1C4OC[C@@]4(CCCCc4ccccc4)CC4C(C2)N(CC2CCC2)CCC341 (single isomer, unassigned)
The ED50 of the first is lower: 0.015 µmol/kg for the first, 0.05 µmol/kg for the second.

First: CN1CCC23c4c5ccc(O)c4OC2[C@H]2OC[C@@]2(CCCCCc2ccccc2)CC3C1C5 (stereo partly specified)
Second: CN1CCC23c4c5ccc(O)c4OC2[C@H]2OC[C@@]2(CCCCc2ccccc2)CC3C1C5 (stereo partly specified)
The ED50 of the first is higher: 0.028 µmol/kg for the first, 0.024 µmol/kg for the second.

Compared with CN1CCC23c4c5ccc(O)c4OC2[C@H]2OC[C@@]2(CCc2ccccc2)CC3C1C5 (stereo partly specified), CN1CCC23c4c5ccc(O)c4OC2[C@H]2OC[C@@]2(CCCc2ccccc2)CC3C1C5 (stereo partly specified) is lower in ED50: 0.048 µmol/kg for the first, 0.019 µmol/kg for the second.

Going from COc1ccc2c3c1OC1[C@H]4OC[C@@]4(CCCc4ccccc4)CC4C(C2)N(C)CCC341 (stereo partly specified) to COc1ccc2c3c1OC1[C@H]4OC[C@@]4(CCCCc4ccccc4)CC4C(C2)N(C)CCC341 (stereo partly specified), the ED50 falls from 0.046 µmol/kg to 0.005 µmol/kg.

Compared with COc1ccc2c3c1OC1[C@H]4OC[C@@]4(CCCCCc4ccccc4)CC4C(C2)N(C)CCC341 (stereo partly specified), COc1ccc2c3c1OC1[C@H]4OC[C@@]4(CCc4ccccc4)CC4C(C2)N(C)CCC341 (stereo partly specified) is lower in ED50: 1.3 µmol/kg for the first, 0.9 µmol/kg for the second.

Compared with Oc1ccc2c3c1OC1[C@H]4OC[C@@]4(CCCc4ccccc4)CC4C(C2)N(CC2CCC2)CCC341 (stereo partly specified), Oc1ccc2c3c1OC1C4OC[C@@]4(CCCc4ccccc4)CC4C(C2)N(CC2CC2)CCC341 (single isomer, unassigned) is lower in ED50: 0.06 µmol/kg for the first, 0.003 µmol/kg for the second.

Compared with COc1ccc2c3c1OC1[C@H]4OC[C@@]4(CCCCc4ccccc4)CC4C(C2)N(CC2CC2)CCC341 (stereo partly specified), Oc1ccc2c3c1OC1C4OC[C@@]4(CCc4ccccc4)CC4C(C2)N(CC2CC2)CCC341 (single isomer, unassigned) is lower in ED50: 0.61 µmol/kg for the first, 0.04 µmol/kg for the second.

First: C[C@@]1(CCCCc2ccccc2)CC2C3Cc4ccc(O)c5c4C2(CCN3CC2CC2)C(O5)C1=O (stereo partly specified)
Second: COc1ccc2c3c1OC1C(=O)[C@](C)(CCc4ccccc4)CC4C(C2)N(CC2CCC2)CCC314 (stereo partly specified)
The ED50 of the first is lower: 0.11 µmol/kg for the first, 0.19 µmol/kg for the second.

Going from OC[C@@]1(CCc2ccccc2)CC2C3Cc4ccc(O)c5c4C2(CCN3CC2CC2)C(O5)[C@@H]1O (stereo partly specified) to OC[C@@]1(CCc2ccccc2)CC2C3Cc4ccc(O)c5c4C2(CCN3CC2CCC2)C(O5)[C@@H]1O (stereo partly specified), the ED50 rises from 0.95 µmol/kg to 2.5 µmol/kg.

Going from CN1CCC23c4c5ccc(O)c4OC2[C@H](O)[C@](CO)(CCCCc2ccccc2)CC3C1C5 (stereo partly specified) to CN1CCC23c4c5ccc(O)c4OC2[C@H](O)[C@](CO)(CCCc2ccccc2)CC3C1C5 (stereo partly specified), the ED50 rises from 0.003 µmol/kg to 0.85 µmol/kg.

Compared with COc1ccc2c3c1OC1[C@H](O)[C@](CO)(CCCc4ccccc4)CC4C(C2)N(CC2CC2)CCC341 (stereo partly specified), CN1CCC23c4c5ccc(O)c4OC2[C@H](O)[C@](CO)(CCc2ccccc2)CC3C1C5 (stereo partly specified) is lower in ED50: 0.13 µmol/kg for the first, 0.004 µmol/kg for the second.

Compared with Oc1ccc2c3c1OC1C4OC[C@@]4(CCc4ccccc4)CC4C(C2)N(CC2CCC2)CCC341 (single isomer, unassigned), COc1ccc2c3c1O[C@H]1C(=O)CC[C@H]4[C@@H](C2)N(C)CC[C@]314 [HYDROCODONE] is higher in ED50: 0.39 µmol/kg for the first, 2.4 µmol/kg for the second.

COc1ccc2c3c1O[C@H]1[C@@H](O)C=C[C@H]4[C@@H](C2)N(C)CC[C@@]341 [CODEINE] gave an ED50 of 10.3 µmol/kg.
